# Assay results reported in ChEMBL document CHEMBL1152985, “Contributions of the combined effects of topoisomerase mutations toward fluoroquinolone resistance in Escherichia coli” (2007).
# Columns and labels:
# Escherichia coli [1] = experiment: Antibacterial activity against Escherichia coli 1596 containing gyrA L83 and parC I80, G84 mutants assessed as increase in MIC by Etest relative to MIC for Escherichia coli 1608 containing gyrA mutant; assay type: functional
# Outline: (§1)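 Defined isogenic E. coli strains in a C600 background (parent 1609); mutations introduced by λ Red recombineering with temperature-sensitive pSIM5, overnight recovery after electroporation, plasmid cured at 37°C. Fluoroquinolone MICs were read by Etest per the manufacturer's instructions. MICs above the Etest limit were measured by broth macrodilution per CLSI guidelines. Results are expressed as fold change in MIC relative to the comparator strain.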
# Escherichia coli [2] = experiment: Antibacterial activity against Escherichia coli SKM9 containing gyrA L83, Y87 and parC L80 mutants assessed as increase in MIC by Etest relative to MIC for Escherichia coli 1596 containing gyrA L83 and parC L80 mutants
# Escherichia coli [3] = experiment: Antibacterial activity against Escherichia coli 1608 containing gyrA L83, Y87 mutants assessed as increase in MIC by Etest relative to MIC for wild type Escherichia coli 1609
# Escherichia coli [4] = experiment: Antibacterial activity against Escherichia coli SKM18 containing gyrA L83, Y87 and parC I80, G84 mutants assessed as increase in MIC by Etest relative to MIC for Escherichia coli SKM9 containing gyrA L83, Y87 and parC L80 mutants
# Escherichia coli [5] = experiment: Antibacterial activity against Escherichia coli 1608 containing gyrA L83 mutant assessed as increase in MIC by Etest relative to MIC for wild type Escherichia coli 1609; assay type: functional; outline: as §1
# Escherichia coli [6] = experiment: Antibacterial activity against Escherichia coli 1596 containing parC K84 mutant assessed as decrease in MIC by Etest relative to MIC for Escherichia coli 1608 containing gyrA mutant; assay type: functional; outline: as §1
Compound,Ratio (Escherichia coli [1]),Ratio (Escherichia coli [2]),Ratio (Escherichia coli [3]),Ratio (Escherichia coli [4]),Ratio (Escherichia coli [5]),MIC (Escherichia coli [6])
CCn1cc(C(=O)O)c(=O)c2cc(F)c(N3CCNCC3)cc21 [NORFLOXACIN],5,9,5,–,–,–
COc1c(N2CCNC(C)C2)c(F)cc2c(=O)c(C(=O)O)cn(C3CC3)c12 (configuration not stated) [GATIFLOXACIN],1,9,5,2,–,–
COc1c(N2C[C@@H]3CCCN[C@@H]3C2)c(F)cc2c(=O)c(C(=O)O)cn(C3CC3)c12 [MOXIFLOXACIN],1,9,5,10,1,0.028 µg/mL
Cc1c(F)c(N2CCNC(C)C2)cc2c1c(=O)c(C(=O)O)cn2C1CC1 (configuration not stated) [GREPAFLOXACIN],–,–,–,–,–,0.014 µg/mL
CO/N=C1\CN(c2nc3c(cc2F)c(=O)c(C(=O)O)cn3C2CC2)CC1CN (configuration not stated) [GEMIFLOXACIN],1,9,5,–,–,0.007 µg/mL
C[C@H]1COc2c(N3CCN(C)CC3)c(F)cc3c(=O)c(C(=O)O)cn1c23.C[C@H]1COc2c(N3CCN(C)CC3)c(F)cc3c(=O)c(C(=O)O)cn1c23.O [LEVOFLOXACIN],1,9,5,–,–,–
C[C@@H]1CN(c2c(F)c(N)c3c(=O)c(C(=O)O)cn(C4CC4)c3c2F)C[C@H](C)N1 [SPARFLOXACIN],–,–,–,–,–,0.008 µg/mL
